Results from ChEMBL document CHEMBL1140894, “Non-vanillyl resiniferatoxin analogues as potent and metabolically stable transient receptor potential vanilloid 1 agonists” (Bioorg Med Chem, 2009).
The source made the active and inactive calls. The calls are words filed in the database; no cut-off is given here.

Assays:
[1] = biological target: T1, Transient receptor potential cation channel subfamily V member 1 (Rattus norvegicus, UniProt O35433); assay: Displacement of [3H]RTX form rat TRPV1 receptor expressed in CHO/VR1 cell system; format: cell-based
[2] = biological target: T1, Transient receptor potential cation channel subfamily V member 1; assay: Agonist activity at rat TRPV1 receptor expressed in CHO cells assessed as calcium uptake; format: functional, cell-based
[3] = Metabolic stability in Sprague-Dawley rat liver microsomes at 10 ug/mL after 60 mins by HPLC; format: ADME, Microsome; conditions: read-out: Stability
[4] = Metabolic stability in Sprague-Dawley rat plasma at 10 ug/mL after 240 mins by HPLC; format: ADME, cell-free; conditions: read-out: Stability
Summary of the method: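 Compound added to pre-warmed rat plasma to a final 10 μg/mL and incubated 240 min. Stopped with methanol at 0 and 240 min and quantified by LC-MS. Expressed as percent of initial concentration remaining.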

[5] = biological target: Transient receptor potential cation channel subfamily V member 1 (Rattus norvegicus) (UniProt O35433); assay: Activity at rat TRPV1 receptor expressed in CHO cells assessed as changes in intracellular calcium levels at 75 pM by calcium imaging; format: cell-based
[6] = biological target: Transient receptor potential cation channel subfamily V member 1 (Rattus norvegicus) (UniProt O35433); assay: Agonist activity at rat TRPV1 receptor expressed in CHO cells assessed as calcium uptake relative to capsaicin; format: functional, cell-based

T1 sequence (O35433 whole entry): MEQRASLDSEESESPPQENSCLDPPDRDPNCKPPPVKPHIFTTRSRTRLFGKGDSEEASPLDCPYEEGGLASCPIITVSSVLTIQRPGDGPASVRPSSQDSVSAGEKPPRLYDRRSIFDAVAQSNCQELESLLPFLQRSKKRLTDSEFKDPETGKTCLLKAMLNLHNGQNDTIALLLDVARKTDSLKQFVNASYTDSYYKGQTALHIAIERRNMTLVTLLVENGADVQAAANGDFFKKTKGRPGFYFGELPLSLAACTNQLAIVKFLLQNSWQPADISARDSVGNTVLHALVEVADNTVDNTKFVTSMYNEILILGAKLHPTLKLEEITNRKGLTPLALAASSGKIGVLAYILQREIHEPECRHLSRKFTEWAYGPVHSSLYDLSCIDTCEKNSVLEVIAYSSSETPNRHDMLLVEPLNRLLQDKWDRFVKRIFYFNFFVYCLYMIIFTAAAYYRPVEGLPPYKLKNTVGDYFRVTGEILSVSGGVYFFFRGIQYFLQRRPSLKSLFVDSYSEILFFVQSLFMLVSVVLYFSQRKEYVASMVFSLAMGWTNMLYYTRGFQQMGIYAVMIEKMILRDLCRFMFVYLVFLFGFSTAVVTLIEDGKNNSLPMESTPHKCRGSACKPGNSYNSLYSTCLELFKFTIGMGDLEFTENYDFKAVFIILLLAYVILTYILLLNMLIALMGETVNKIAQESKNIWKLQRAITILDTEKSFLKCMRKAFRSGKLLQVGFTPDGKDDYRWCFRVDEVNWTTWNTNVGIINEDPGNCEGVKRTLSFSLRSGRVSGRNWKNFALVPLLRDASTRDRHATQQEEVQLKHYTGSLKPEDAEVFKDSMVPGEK
Transient receptor potential cation channel subfamily V member 1 (Rattus norvegicus), sequence (O35433 whole entry): as above

SMILES	Ki [1] [nM]	EC50 [2] [nM]	remaining at 1 h, 10 ug/mL [3] [%]	remaining at 4 h, 10 ug/mL [4] [%]	Activity [5]	Activity [6] [%]
C=C(C)[C@@]12C[C@@H](C)[C@@]34OC(Cc5ccccc5)(O[C@@H]1[C@@H]3C=C(COC(=O)Cc1c(F)cccc1F)C[C@]1(O)C(=O)C(C)=C[C@@H]41)O2	2.69	11.3				
C=C(C)[C@@]12C[C@@H](C)[C@@]34OC(Cc5ccccc5)(O[C@@H]1[C@@H]3C=C(COC(=O)Cc1ccc(NS(C)(=O)=O)c(OC)c1)C[C@]1(O)C(=O)C(C)=C[C@@H]41)O2	0.228	0.106	81.4	90.8		
C=C(C)[C@@]12C[C@@H](C)[C@@]34OC(Cc5ccccc5)(O[C@@H]1[C@@H]3C=C(COC(=O)Cc1ccc(F)cc1F)C[C@]1(O)C(=O)C(C)=C[C@@H]41)O2	0.89	1.8	57.9	88.3		
C=C(C)[C@@]12C[C@@H](C)[C@@]34OC(Cc5ccccc5)(O[C@@H]1[C@@H]3C=C(COC(=O)Cc1ccc(NS(C)(=O)=O)c(F)c1)C[C@]1(O)C(=O)C(C)=C[C@@H]41)O2	0.84	2.45				
C=C(C)[C@@]12C[C@@H](C)[C@@]34OC(Cc5ccccc5)(O[C@@H]1[C@@H]3C=C(COC(=O)Cc1ccc(NS(C)(=O)=O)cc1)C[C@]1(O)C(=O)C(C)=C[C@@H]41)O2	6.81	1.78				
C=C(C)[C@@]12C[C@@H](C)[C@@]34OC(Cc5ccccc5)(O[C@@H]1[C@@H]3C=C(COC(=O)Cc1cc(F)cc(F)c1)C[C@]1(O)C(=O)C(C)=C[C@@H]41)O2	8.3	59				
C=C(C)[C@@]12C[C@@H](C)[C@@]34OC(Cc5ccccc5)(O[C@@H]1[C@@H]3C=C(CNC(=O)Cc1ccc(NS(C)(=O)=O)cc1)C[C@]1(O)C(=O)C(C)=C[C@@H]41)O2	320	375				
C=C(C)[C@]12C[C@@H](C)[C@@]34O[C@](Cc5ccccc5)(O[C@@H]1[C@@H]3C=C(COC(=O)Cc1ccc(O)c(OC)c1)C[C@]1(O)C(=O)C(C)=C[C@@H]41)O2 [RESINIFERATOXIN]	0.0426	0.27	57.6	71.7	Active	
C=C(C)[C@@]12C[C@@H](C)[C@@]34OC(Cc5ccccc5)(O[C@@H]1[C@@H]3C=C(COC(=O)Cc1ccc(F)cc1)C[C@]1(O)C(=O)C(C)=C[C@@H]41)O2	3.1	3.88				
C=C(C)[C@@]12C[C@@H](C)[C@@]34OC(Cc5ccccc5)(O[C@@H]1[C@@H]3C=C(COC(=O)Cc1cccc(F)c1F)C[C@]1(O)C(=O)C(C)=C[C@@H]41)O2	3.53	9.1				
C=C(C)[C@@]12C[C@@H](C)[C@@]34OC(Cc5ccccc5)(O[C@@H]1[C@@H]3C=C(COC(=O)Cc1cccc(F)c1)C[C@]1(O)C(=O)C(C)=C[C@@H]41)O2	2.4	1.92				
C=C(C)[C@@]12C[C@@H](C)[C@@]34OC(Cc5ccccc5)(O[C@@H]1[C@@H]3C=C(COC(=O)Cc1c(F)c(F)c(F)c(F)c1F)C[C@]1(O)C(=O)C(C)=C[C@@H]41)O2	135					23
C=C(C)[C@@]12C[C@@H](C)[C@@]34OC(Cc5ccccc5)(O[C@@H]1[C@@H]3C=C(COC(=O)Cc1cc(F)ccc1F)C[C@]1(O)C(=O)C(C)=C[C@@H]41)O2	0.4	4.21				
C=C(C)[C@@]12C[C@@H](C)[C@@]34OC(Cc5ccccc5)(O[C@@H]1[C@@H]3C=C(COC(=O)Cc1ccccc1F)C[C@]1(O)C(=O)C(C)=C[C@@H]41)O2		4.65				
C=C(C)[C@@]12C[C@@H](C)[C@@]34OC(Cc5ccccc5)(O[C@@H]1[C@@H]3C=C(COC(=O)Cc1ccc(F)c(F)c1)C[C@]1(O)C(=O)C(C)=C[C@@H]41)O2	0.98	5.5				
